Test results reported in ChEMBL document CHEMBL3525971 (Drug Metab Dispos, 2011).

Tests used:
[1] = AUC (0 to 6 hrs) in castrated pig plasma withdrawn from portal vein at 0.2 mg/kg, iv by UPLC-tandem mass spectrometry; assay type: ADME, organism-based, Sus scrofa; design: time < 6 hr, dose 0.2 mg/kg, route intravenous; settings: male
Summary of the method: (§1)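 Where ketoconazole was co-dosed, it was given at 10 mg/kg at the same jejunal site 20 min before. Plasma protein-precipitated with acetonitrile and analysed by UPLC-MS/MS (finasteride-d9). AUC0-6h, Cmax and t1/2 (ln2/λz) were derived by non- or compartmental analysis.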

[2] = Apparent half-life of the terminal disposition phase in castrated pig plasma withdrawn from femoral vein at 0.2 mg/kg, iv by UPLC-tandem mass spectrometry; assay type: ADME, organism-based, Sus scrofa; design: dose 0.2 mg/kg, route intravenous; settings: male, read-out: t1/2 lambda z (converted); summary of the method: as §1
Sus scrofa [3] = assay: Hepatic clearance in castrated pig at 0.8 mg/kg administered as intrajejunal dose 20 mins after ketoconazole administration by UPLC-tandem mass spectrometry; assay type: ADME, organism-based, Liver; design: dose 0.8 mg/kg; settings: in vivo, other
Summary of the method: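 Portal and hepatic vein plasma measured 0-6 h by UPLC-MS/MS. Extraction ratio derived from portal versus hepatic concentrations or AUCs; CLH then obtained as EH × liver blood flow 52 ml/min/kg × measured blood/plasma ratio.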

[4] = Total plasma clearance in castrated pig at 0.2 mg/kg, iv by UPLC-tandem mass spectrometry; assay type: ADME, organism-based, Sus scrofa; design: dose 0.2 mg/kg, route intravenous; settings: male
Summary of the method: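 Femoral plasma assayed over 0-6 h by UPLC-MS/MS. CL calculated as dose/AUCVF,0-6h; Vss calculated as MRT × CL, with MRT = AUMC0-6h/AUC0-6h.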

[5] = Biliary excretion in castrated pig assessed as fraction of the dose excreted at 0.8 mg/kg administered as intrajejunal dose measured during 6 hrs sampling by UPLC-tandem mass spectrometry; assay type: ADME, organism-based, Sus scrofa; design: dose 0.8 mg/kg; settings: male, bile, read-out: Drug excretion
[6] = Biliary excretion in castrated pig assessed as fraction of the dose excreted at 0.2 mg/kg, iv measured during 6 hrs sampling by UPLC-tandem mass spectrometry; assay type: ADME, organism-based, Sus scrofa; design: dose 0.2 mg/kg, route intravenous; settings: male, bile, read-out: Drug excretion
[7] = AUC (0 to 6 hrs) in castrated pig plasma withdrawn from femoral vein at 0.8 mg/kg administered as intrajejunal dose by UPLC-tandem mass spectrometry; assay type: ADME, organism-based, Sus scrofa; design: time < 6 hr, dose 0.8 mg/kg; settings: male; summary of the method: as §1
[8] = AUC (0 to 6 hrs) in castrated pig plasma withdrawn from femoral vein at 0.8 mg/kg administered as intrajejunal dose 20 mins after ketoconazole administration by UPLC-tandem mass spectrometry; assay type: ADME, organism-based, Sus scrofa; design: time < 6 hr, dose 0.8 mg/kg; settings: male; summary of the method: as §1
[9] = Cmax in castrated pig plasma withdrawn from portal vein at 0.8 mg/kg administered as intrajejunal dose by UPLC-tandem mass spectrometry; assay type: ADME, organism-based, Sus scrofa; design: dose 0.8 mg/kg; settings: male; summary of the method: as §1
[10] = Cmax in castrated pig plasma withdrawn from hepatic vein at 0.8 mg/kg administered as intrajejunal dose by UPLC-tandem mass spectrometry; assay type: ADME, organism-based, Sus scrofa; design: dose 0.8 mg/kg; settings: male; summary of the method: as §1
[11] = Cmax in castrated pig plasma withdrawn from femoral vein at 0.8 mg/kg administered as intrajejunal dose 20 mins after ketoconazole administration by UPLC-tandem mass spectrometry; assay type: ADME, organism-based, Sus scrofa; design: dose 0.8 mg/kg; settings: male; summary of the method: as §1
[12] = Tmax in castrated pig plasma withdrawn from portal vein at 0.8 mg/kg administered as intrajejunal dose by UPLC-tandem mass spectrometry; assay type: ADME, organism-based, Sus scrofa; design: dose 0.8 mg/kg; settings: male
Summary of the method: (§2)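 Portal, hepatic and femoral vein plasma sampled over 6 h and assayed by UPLC-MS/MS. Tmax read directly from the profiles. Terminal t1/2 calculated as ln2/λz by non- or compartmental analysis; values below LLOQ after Cmax excluded.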

[13] = Tmax in castrated pig plasma withdrawn from hepatic vein at 0.8 mg/kg administered as intrajejunal dose by UPLC-tandem mass spectrometry; assay type: ADME, organism-based, Sus scrofa; design: dose 0.8 mg/kg; settings: male; summary of the method: as §2
[14] = Tmax in castrated pig plasma withdrawn from femoral vein at 0.8 mg/kg administered as intrajejunal dose by UPLC-tandem mass spectrometry; assay type: ADME, organism-based, Sus scrofa; design: dose 0.8 mg/kg; settings: male; summary of the method: as §2
[15] = Tmax in castrated pig plasma withdrawn from portal vein at 0.8 mg/kg administered as intrajejunal dose 20 mins after ketoconazole administration by UPLC-tandem mass spectrometry; assay type: ADME, organism-based, Sus scrofa; design: dose 0.8 mg/kg; settings: male; summary of the method: as §2
[16] = AUC (0 to 6 hrs) in castrated pig bile at 0.8 mg/kg administered as intrajejunal dose 20 mins after ketoconazole administration by UPLC-tandem mass spectrometry; assay type: ADME, organism-based, Sus scrofa; design: time < 6 hr, route […], dose 0.8 mg/kg; settings: male
[17] = Cmax in castrated pig bile at 0.8 mg/kg administered as intrajejunal dose by UPLC-tandem mass spectrometry; assay type: ADME, organism-based, Sus scrofa; design: dose 0.8 mg/kg; settings: male
[18] = Cmax in castrated pig bile at 0.2 mg/kg, iv by UPLC-tandem mass spectrometry; assay type: ADME, organism-based, Sus scrofa; design: dose 0.2 mg/kg, route intravenous; settings: male
[19] = Ratio of AUC in bile to plasma withdrawn from portal vein in castrated pig at 0.8 mg/kg administered as intrajejunal dose 20 mins after ketoconazole administration by UPLC-tandem mass spectrometry; assay type: ADME, organism-based, Sus scrofa; design: dose 0.8 mg/kg; settings: male, read-out: Ratio AUC
Summary of the method: (§3)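 Bile collected 0-6 h and weighed; portal and hepatic vein plasma sampled. UPLC-MS/MS quantification against finasteride-d9 in SRM mode. Bile/plasma AUC ratio calculated per vein.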

[20] = Ratio of AUC in bile to plasma withdrawn from hepatic vein in castrated pig at 0.8 mg/kg administered as intrajejunal dose by UPLC-tandem mass spectrometry; assay type: ADME, organism-based, Sus scrofa; design: dose 0.8 mg/kg; settings: male, read-out: Ratio AUC; summary of the method: as §3
[21] = Ratio of AUC in bile to plasma withdrawn from hepatic vein in castrated pig at 0.8 mg/kg administered as intrajejunal dose 20 mins after ketoconazole administration by UPLC-tandem mass spectrometry; assay type: ADME, organism-based, Sus scrofa; design: dose 0.8 mg/kg; settings: male, read-out: Ratio AUC; summary of the method: as §3
[22] = Drug excretion in castrated pig urine assessed as unchanged drug level at 0.8 mg/kg administered as intrajejunal dose 20 mins after ketoconazole administration measured during 6 hrs sampling by UPLC-tandem mass spectrometry; assay type: ADME, organism-based, Sus scrofa; design: dose 0.8 mg/kg; settings: in vivo, other
[23] = Drug excretion in castrated pig urine assessed as unchanged drug level at 0.2 mg/kg, iv measured during 6 hrs sampling by UPLC-tandem mass spectrometry; assay type: ADME, organism-based, Sus scrofa; design: dose 0.2 mg/kg, route intravenous; settings: in vivo
[24] = Renal clearance in castrated pig at 0.2 mg/kg, iv by UPLC-tandem mass spectrometry; assay type: ADME, organism-based, Sus scrofa, Kidney; design: dose 0.2 mg/kg, route intravenous; settings: male, in vivo
Summary of the method: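 Urine collected 0-360 min into a closed bag, weighed and frozen at -20°C. […] Doses: iv 0.2 mg/kg bolus via central vein catheter (n=3), or ij 0.8 mg/kg alone or 20 min after ij ketoconazole 10 mg/kg (n=5). Renal clearance derived from the amount excreted in urine over 0-6 h.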

[25] = AUC (0 to 6 hrs) in castrated pig plasma withdrawn from portal vein at 0.8 mg/kg administered as intrajejunal dose by UPLC-tandem mass spectrometry; assay type: ADME, organism-based, Sus scrofa; design: time < 6 hr, dose 0.8 mg/kg; settings: male; summary of the method: as §1
[26] = Drug excretion in castrated pig urine assessed as omega-hydroxy finasteride metabolite formation by UPLC-tandem mass spectrometry; assay type: ADME, tissue-based, Sus scrofa
[27] = Terminal half life in castrated pig plasma withdrawn from femoral vein at 0.8 mg/kg administered as intrajejunal dose 20 mins after ketoconazole administration by UPLC-tandem mass spectrometry; assay type: ADME, organism-based, Sus scrofa; design: dose 0.8 mg/kg; settings: male, read-out: beta t1/2 (converted); summary of the method: as §2
Sus scrofa [28] = assay: Absorption rate constant in castrated pig plasma withdrawn from portal vein at 0.8 mg/kg administered as intrajejunal dose by UPLC-tandem mass spectrometry; assay type: ADME, organism-based; design: dose 0.8 mg/kg; settings: in vivo, other
Sus scrofa [29] = assay: Absorption rate constant in castrated pig plasma withdrawn from portal vein at 0.8 mg/kg administered as intrajejunal dose 20 mins after ketoconazole administration by UPLC-tandem mass spectrometry; assay type: ADME, organism-based; design: dose 0.8 mg/kg; settings: in vivo, other
Sus scrofa [30] = assay: Absorption rate constant in castrated pig plasma withdrawn from femoral vein at 0.8 mg/kg administered as intrajejunal dose 20 mins after ketoconazole administration by UPLC-tandem mass spectrometry; assay type: ADME, organism-based; design: dose 0.8 mg/kg; settings: in vivo, other
[31] = Biliary excretion in castrated pig assessed as unchanged drug level at 0.8 mg/kg administered as intrajejunal dose measured during 6 hrs sampling by UPLC-tandem mass spectrometry; assay type: ADME, organism-based, Sus scrofa, Bile; design: dose 0.8 mg/kg; settings: in vivo, other
[32] = Biliary excretion in castrated pig assessed as unchanged drug level at 0.8 mg/kg administered as intrajejunal dose 20 mins after ketoconazole administration measured during 6 hrs sampling by UPLC-tandem mass spectrometry; assay type: ADME, organism-based, Sus scrofa, Bile; design: dose 0.8 mg/kg; settings: in vivo, other
[33] = Biliary excretion in castrated pig assessed as unchanged drug level at 0.2 mg/kg, iv measured during 6 hrs sampling by UPLC-tandem mass spectrometry; assay type: ADME, organism-based, Sus scrofa, Bile; design: dose 0.2 mg/kg, route intravenous; settings: in vivo

CC(C)(C)NC(=O)[C@H]1CC[C@H]2[C@@H]3CC[C@H]4NC(=O)C=C[C@]4(C)[C@H]3CC[C@]12C [FINASTERIDE]
AUC(0-t) at 6 h [1]: 1.2 µM·h
half-life [2]: 204 min
CLH (Sus scrofa [3]): 18 mL/min/kg
clearance [4]: 7 mL/min/kg
dose excreted at 6 h [5]: 0.09%
dose excreted at 6 h [6]: 0.19%
AUC(0-t) at 6 h [7]: 1.7 µM·h
AUC(0-t) at 6 h [8]: 4.4 µM·h
Cmax [9]: 2600 nM
Cmax [10]: 1000 nM
Cmax [11]: 1200 nM
Tmax [12]: 18 min
Tmax [13]: 30 min
Tmax [14]: 54 min
Tmax [15]: 18 min
AUC(0-t) at 6 h [16]: 4.2 µM·h
Cmax [17]: 1300 nM
Cmax [18]: 500 nM
Kp at 20 min [19]: 0.7
Kp [20]: 14
Kp at 20 min [21]: 6
Ae [22]: 0.04 µmol
Ae [23]: 0.02 µmol
CL renal [24]: 0.01 mL/min/kg
AUC(0-t) at 6 h [25]: 2.9 µM·h
Drug excretion [26]: metabolite_not_detected
half-life [27]: 240 min
ka (Sus scrofa [28]): 19 h⁻¹
ka (Sus scrofa [29]): 29 h⁻¹
ka (Sus scrofa [30]): 3 h⁻¹
Ae [31]: 0.03 µmol
Ae [32]: 0.09 µmol
Ae [33]: 0.032 µmol
